# EWS-Fli inh = EWS/Fli-driven NR0B1 reporter inhibitors, primary screen, A673 cells, NR0B1 luciferase, luminescence, MLPCN library; viability-normalised; inhibition, % at 12.6 µM; actives 0.67% (n = 350,000); AID 651661, 2012;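 active = mean inhibition of at least 50% after viability correction, with every replicate also passing that limit; inconclusive = mean reaches 50% but only one of two replicates passes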;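 also: firefly luciferase signal divided by Alamar Blue viability fluorescence both relative to DMSO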
# PGC1a acetyl inh = inhibitors of PGC1a acetylation signal, primary screen, cell-based, U2OS, AlphaScreen, inhibitor mode | AlphaScreen anti-acetyl-lysine; with virally co-expressed GCN5 acetyltransferase | inhibition, % at 15.6 µM | actives 0.17% (n = 350,000);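 active = every replicate shows inhibition of at least 40%; inconclusive = mean inhibition at least 40% but some replicate below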;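 also: 0% = neutral control wells and 100% = positive control wells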
# Env fusion inh = inhibitors of HIV-1 Env-driven cell-cell fusion, primary screen, HeLa-JRFL effector, CEM21 target cells, luciferase. inhibition, % at 12.3 µM. actives 1.1% (n = 360,000);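 active = mean replicate inhibition score of at least 50 and every replicate individually at or above 50; inconclusive = only one of the two criteria met; inactive = mean below 50 and not all replicates reaching 50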;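 also: 0% = plate neutral controls and 100% = maraviroc near 300 nM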
# FN deposition inh = inhibitors of fibronectin matrix deposition, primary screen, AH1F cells, Alexa488-fibronectin fluorescence, plate reader | actives 0.086% (n = 350,000) | AID 743247, 2014 | inhibition, % at 12.6 µM | AH1F fibroblasts, overnight;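 active = mean inhibition across replicates of 30% or more, regardless of how many single replicates reach that level; inconclusive = mean under 30% yet at least half of replicates reach 30%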;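 also: positive control wells lacked labelled fibronectin entirely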
#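 Material – AH1F fibroblast monolayer, labelled fibronectin deposition · Reagent – labelled fibronectin 24 nM · Timing – 1 h adhesion, overnight exposure · Measured by – fluorescence at 485 nm excitation, 525 nm emission · Read-out – inhibition of fibronectin deposition signal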
# PAX8 inh HTS = inhibitors of PAX8-driven TPO luciferase reporter, primary screen, RMG-I cells, single concentration. inhibition, % at 12.6 µM. SteadyGlo, 24 h. actives 1.2% (n = 360,000). AID 652154, 2013;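 active = mean replicate inhibition at least 60% with every replicate also reaching 60%; inconclusive = only one of the two criteria is met; inactive = mean below 60% and not all replicates reaching 60%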;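 also: luciferase light reporting Pax8 driven TPO promoter activity; plate controls were median of neutral control wells for no effect and mitoxantrone controls for full effect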
# F508del corr = F508del CFTR correction, initial screen, CFBE line, single point. CFBE cells, YFP halide quenching; stimulated with forskolin plus potentiator P3; % fluorescence drop versus neutral controls. activity (quench increase), % at 7.58 µM. actives 0.36% (n = 350,000). AID 720511, 2013;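 active = mean added fluorescence quench of at least 8% versus neutral control, with both replicates also reaching 8%; inconclusive = only one of the mean or replicate conditions met; inactive = mean below 8% and not both replicates reaching 8%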;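 also: cells transiently co-express mutant CFTR-F508del with the halide-sensitive YFP; corrector assay measuring rescue of mutant channel to the surface after 24 h compound exposure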
# Numbers without * were called inactive; ? = inconclusive; / = not tested or not shown; [ ] = remark or other dose. In the library only some 2.3% were active in any assay of this set; here they are far more common.
SMILES,EWS-Fli inh,PGC1a acetyl inh,Env fusion inh,FN deposition inh,PAX8 inh HTS,F508del corr
C[C@@H]1CCCCO[C@H](CN(C)C(=O)Nc2ccc(C(F)(F)F)cc2)[C@H](C)CN([C@@H](C)CO)C(=O)c2cc(NC(=O)Nc3ccccc3)ccc2O1,-10,3,30[16.7 µM],-2,3,0
C(=N\Nc1nc2ccccc2[nH]1)/c1ccc2c(c1)OCCO2,13,9,-103,0,-30,1
O=C1NCCOCc2cn(nn2)CC[C@H]1Cc1ccc(F)cc1,/,/,/,-7,/,/
CC(=O)NC(c1ccc(C)cc1)c1cc([N+](=O)[O-])c2cccnc2c1O (stereo not drawn),0,/,48*,8,1,2
Cc1ccc(CCC(=O)Nc2ccc(Cl)cc2)o1,-28,72*,-40,2,-25,-2
O=C(c1ccc(Cl)c(Cl)c1)N1CCC(=O)N(C(COCc2cccc(Cl)c2)Cc2ccccc2)CC1 (stereo not drawn),31,-16,91*,11,?,-3
Cc1cc(/C=N/NC(=O)c2cccc(F)c2)c(C)n1-c1ccccc1,-73,/,-86,22,-91,-2
Cc1ccc(S(=O)(=O)Nc2ccc3c(c2)C(=O)N([C@@H](C)CO)C[C@H](C)[C@@H](CN(C)C(=O)Nc2ccc(C(F)(F)F)cc2)OCCCC[C@@H](C)O3)cc1,9,-9,-10[16.7 µM],-8,75*,-1
N#C[C@@H]1[C@@H](c2ccc(C#CC3CCCCC3)cc2)[C@H](CO)N1S(=O)(=O)c1ccccc1,-5,-8,5[16.7 µM],-2,40,6
CCCN1[C@H](C(=O)OC)[C@@H](CO)[C@@H]2Cn3c(ccc(-c4cccnc4)c3=O)[C@@H]21,-8,2,/,/,/,3
Cc1cc(NCc2ccccn2)n2ncc(-c3ccccc3)c2n1,-52,0,-112,13,-42,8.5*
O=C(CCc1ccccc1)NNC(=O)COc1ccccc1,/,3,12,-1,/,/
Cc1c(CCCl)c(Cl)n2c(nc3ccccc32)c1C#N,46,/,-393,/,87*,-2
Cc1cc(C)c2nc(C(F)(F)F)nc(N3CCN(C(=O)c4ccco4)CC3)c2c1,/,4,73*,15,25,/
COc1cccc(-n2nc(C#N)c(Cl)cc2=O)c1,58*,5,-75,12,98*,-8
CCOCCOC(=O)C(C)Oc1ccc(Oc2nc(Cl)ccc2Cl)cc1 (stereo not drawn),14,88*,-8,-11,5,0
C[C@H]1CN([C@@H](C)CO)C(=O)Cc2cc(NC(=O)Nc3ccc(C(F)(F)F)cc3)ccc2O[C@H]1CN(C)Cc1ccncc1,/,0,/,/,33,0
CO[C@@H]1CN(C)C(=O)c2cc(NC(C)=O)ccc2OC[C@H](C)N(C(=O)C2CCCCC2)C[C@H]1C,/,/,/,0,/,/
COc1cc(CNCCN2CCOCC2)ccc1OCc1ccc(Cl)cc1Cl,/,101*,/,/,/,/
CCC(=O)NC(=S)Nc1cccc(Cl)c1N1CCCCC1,/,-18,73*,9,/,/
COc1ccc2c3c([nH]c2c1)[C@H](CO)N(Cc1ccccc1F)CC31CCN(C(=O)C2CCC2)CC1,19,/,/,/,12,-1
CCCC#Cc1ccc2c(c1)O[C@H](CN(C)C(=O)Nc1ccccc1F)[C@@H](C)CN([C@H](C)CO)S2(=O)=O,21,-1,-26[16.7 µM],0,-7,1
CCSc1cc(N2CCOCC2)nc(-c2ccc(Cl)cc2)n1,-2,/,/,1,135*,0
CC(C)(C)c1cc(Cl)c(O)c(NC(=S)NC(=O)c2cccnc2)c1,24,/,10,30*,23,0
COc1ccc(OCC(=O)Nc2ccccc2N2CCCCC2)cc1,/,-5,74*,/,23,5
SMILES,EWS-Fli inh,PGC1a acetyl inh,Env fusion inh,FN deposition inh,PAX8 inh HTS,F508del corr
CCC(=O)NC(c1cc(Cl)c2cccnc2c1O)C(C)C (stereo not drawn),14,13,49,5,46,1
CC1=C([N+](=O)[O-])C(c2ccccc2)C2=C(N1)c1ccccc1C2=O (stereo not drawn),/,2,120*,-5,/,/
C=CCN=C1NN=C(c2cc(C)n(CCOC)c2C)CS1,85*,/,75*,2,56,/
Nc1ccn(C2OC(CO)C(O)C2F)c(=O)n1 (stereo not drawn),-14,12,75*,-4,1,0
COc1ccc(-c2ccc3c(n2)CCCN3S(=O)(=O)c2ccc(F)cc2)cc1,0,/,-27,0,-16,0
O=C(CNCC1CCCCC1)Nc1ccccc1N1CCCCC1,/,-13,75*,-1,20,/
C[C@H]1CN([C@@H](C)CO)C(=O)c2cccc(NC(=O)c3ccc(-c4nccs4)cc3)c2O[C@H]1CN(C)Cc1ccc(-c2ccccc2)cc1,13,23,24[16.7 µM],/,63*,5
COc1ccccc1CNC(=O)Cn1cnnn1,4,3,6,5,14,12*
COc1ccc(C=C2c3ccccc3C(=O)c3ccccc32)c(OC)c1,52*,-18,-25,-6,59,0
Cc1noc(C)c1NC(=O)Nc1ccc2c(c1)CC(=O)N([C@@H](C)CO)C[C@H](C)[C@H](CN(C)Cc1ccc(C(F)(F)F)cc1)O2,5,1,-2[16.7 µM],-18,72*,1
O=C(Nc1ccc2c(c1)[C@H]1C[C@H](CC(=O)N3CCOCC3)O[C@H](CO)[C@H]1O2)c1ccc2c(c1)OCO2,-2,6,12[16.7 µM],-4,3,-3
Cc1ccc2[nH]c(C)c(CC(=O)O)c2c1,/,9,/,/,/,/
C[C@H](CO)N1C[C@H](C)[C@@H](CN(C)CC2CC2)Oc2c(NC(=O)c3ccc(-c4nccs4)cc3)cccc2C1=O,6,1,20[16.7 µM],1,/,-1
CC(C)OCCCn1c(=S)[nH]c2ccc(N3CCOCC3)cc2c1=O,/,-3,72*,/,/,/
COc1ccccc1-c1ccc([C@@H]2[C@@H](CO)N3CCCCN(C(=O)NC4CCCC4)C[C@H]23)cc1,2,-11,/,/,12,-1
CC(=O)N1C[C@@H]2C(c3ccc(Br)cc3)[C@H](C1)N2CC(F)(F)F (stereo partly drawn),/,/,/,-3,/,/
C[C@H]1CN([C@@H](C)CO)C(=O)Cc2cc(NC(=O)c3ccncc3)ccc2O[C@@H]1CN(C)Cc1ccccc1,-1,/,2[16.7 µM],/,-6,1
N#CCC(=O)Nc1ccc(C(=O)OCC(=O)C23CC4CC(CC(C4)C2)C3)cc1,-9,/,1,-4,-23,4
CC(=O)Nc1nc(-c2ccc3c(c2)CCN3S(C)(=O)=O)cs1,-77,-2,-10,/,-77,1
CCCC(=O)Nc1ccc2c(c1)C(=O)N(C)C[C@@H](OC)[C@@H](C)CN(Cc1nccs1)[C@@H](C)CO2,5,13,58*[16.7 µM],14,-4,1
Cc1cc(S(=O)(=O)N2CCN=C2c2ccccc2)ccc1F,/,5,-33,7,/,/
COc1ccc(CNC(=O)N(C)C[C@H]2OCc3ccccc3-c3c(n(C)c4ccccc34)C(=O)N([C@H](C)CO)C[C@@H]2C)cc1,11,-9,68*[16.7 µM],-19,-12,-2
O=C(NCC(c1cccs1)N1CCOCC1)c1cc([N+](=O)[O-])ccc1Cl (stereo not drawn),/,/,-24,2,13,/
CN(C)CC(=O)Nc1ccc2c(c1)[C@H]1C[C@@H](CC(=O)NCc3ccccc3)O[C@H](CO)[C@H]1O2,-2,-4,-10[16.7 µM],-21,-9,-3
